# Assay results as given in ChEMBL document CHEMBL4699492, “Discovery of Novel Pyrazolo[3,4-b] Pyridine Derivatives with Dual Activities of Vascular Remodeling Inhibition and Vasodilation for the Treatment of Pulmonary Arterial Hypertension” (J Med Chem, 2020).
# The source made the active and inactive calls. The calls are words filed in the database; no cut-off is given here.
# How the values were obtained:
# [1] = biological target: T1, AMP-activated protein kinase, AMPK (Homo sapiens) (UniProt P54646+O43741+P54619+Q9UGJ0+Q9Y478+Q13131+Q9UGI9); experiment: Inhibition of AMPK in hypoxia-induced HPASMC assessed as reduction in cell migration measured after 24 hrs by wound healing assay; type: tissue-based; conditions: Pulmonary Artery Smooth Muscle Cells, dose microM 5-10, time 24.0 hrs
# Procedure, shortened: (§1)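 Wound-healing assay. 5 × 10^4 cells were seeded per well and grown 24 h to near confluence. The monolayer was scratched with a pipette tip and washed with PBS. Cells were then kept in 1% FBS medium with TGF-β (10 ng/mL) or under hypoxia (1% O2, 5% CO2, 94% N2), alone or with compound. Migration ran 24 h at 37 °C, imaged at 0 and 24 h. Mean ± SD from three independent experiments.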
# Rattus norvegicus [2] = experiment: In vivo inhibition of AMPK in Sprague-Dawley rat model of hypoxia-induced pulmonary artery hypertension assessed as reduction in ACC phosphorylation in lungs at 10 mg/kg, po administered daily for 2 weeks by Western blot analysis; type: functional, organism-based
# Procedure, shortened: (§2)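 Hypoxic PAH model in male SD rats (160-200 g) kept at 10% O2 for 4 weeks. Oral dosing at 10 mg/kg daily for 14 days, suspended in 0.5% CMC-Na; control and hypoxia groups received vehicle only. Lungs homogenized in RIPA with protease and phosphatase inhibitors. 30 µg protein run on 10% SDS-PAGE, then PVDF blotting, with β-actin as loading reference. Three independent runs.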
# [3] = test system: Pulmonary Artery Smooth Muscle Cells; experiment: Stimulation of sGC in HPASMC assessed as increase in intracellular cGMP level measured after 1 hr in absence of PDE5 inhibitor IBMX and presence of sGC inhibitor ODQ by cGMP-d2/europium cryptate reagent based HTRF assay; type: tissue-based; conditions: Homo sapiens, filed as activator
# Procedure, shortened: (§3)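 HPASMCs were suspended at 100,000 cells/mL in PBS with 0.2% BSA, with or without 10 µM ODQ. Compounds were added as a 6-point, 10-fold dilution series; the top 2× stock was 200 µM. Incubation was 1 h at room temperature, in triplicate. cGMP-d2 in lysis buffer and europium cryptate were then added for 1 h before HTRF reading. Three independent experiments.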
# [4] = biological target: T1, AMP-activated protein kinase, AMPK (Homo sapiens); experiment: Inhibition of AMPK in hypoxia-induced HLF1 cells assessed as reduction in cell migration measured after 24 hrs by wound healing assay; type: cell-based; conditions: dose microM 5-10, time 24.0 hrs; procedure, shortened: as §1
# Rattus norvegicus [5] = experiment: In vivo inhibition of AMPK in Sprague-Dawley rat model of hypoxia-induced pulmonary artery hypertension assessed as reduction in AMPK phosphorylation in lungs at 10 mg/kg, po administered daily for 2 weeks by Western blot analysis; type: functional, organism-based; procedure, shortened: as §2
# Aorta = experiment: Vasodilating activity in Sprague-Dawley rat aortic rings assessed as reduction in phenylephrine-induced contractions at 1 uM relative to control; type: functional
# Procedure, shortened: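 Thoracic aorta from male SD rats (250-280 g) anesthetized with chloral hydrate, cut into 4 mm rings. Rings held in Krebs-Henseleit at 37 °C gassed with 95% O2/5% CO2, under 2 g resting tension, equilibrated 60 min, and precontracted with 10^-7 M phenylephrine. Cumulative concentrations of 3×10^-9 to 10^-6 M (final) applied. Percent relaxation of the initial contraction taken at 1 µM, and EC50 derived.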
# Rattus norvegicus [6] = experiment: Inhibition of vascular remodeling activity in Sprague-Dawley rat model of hypoxia-induced pulmonary artery hypertension assessed as increase in body weight at 10 mg/kg, po administered daily for 2 weeks; type: functional, organism-based
# Rattus norvegicus [7] = experiment: Inhibition of vascular remodeling activity in Sprague-Dawley rat model of hypoxia-induced pulmonary artery hypertension assessed as weight ratio of right ventricle/left ventricle plus septum at 10 mg/kg, po administered daily for 2 weeks (reference value: 0.63); type: functional
# [8] = Effect on total ACC level in lungs of Sprague-Dawley rat model of hypoxia-induced pulmonary artery hypertension at 10 mg/kg, po administered daily for 2 weeks by Western blot analysis; type: ADME, organism-based; conditions: in vivo, 336 h; procedure, shortened: as §2
# [9] = Antiproliferative activity against HPASMC assessed as reduction in TGFbeta-induced cell proliferation measured after 48 hrs by CCK8 assay; type: functional, tissue-based; conditions: Homo sapiens, Pulmonary Artery Smooth Muscle Cells
# Procedure, shortened: (§4)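 HPASMCs grown in high-glucose D-MEM with 20% FBS and HLF1 in D-MEM/F-12 (1:1) with 10% FBS. Cells stimulated with TGF-β (10 ng/mL) at 37 °C, 5% CO2, then exposed to a concentration range for 48 h. CCK-8 added for 4 h and absorbance read at 490 nm. IC50 derived from the curves.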
# [10] = test system: Pulmonary Artery Smooth Muscle Cells; experiment: Stimulation of sGC in HPASMC assessed as increase in intracellular cGMP level measured after 1 hr in absence of PDE5 inhibitor IBMX and sGC inhibitor ODQ by cGMP-d2/europium cryptate reagent based HTRF assay; type: tissue-based; conditions: Homo sapiens, filed as activator; procedure, shortened: as §3
# [11] = Antiproliferative activity against HLF1 cells measured after 48 hrs under hypoxic condition by CCK8 assay; type: functional, cell-based; conditions: Homo sapiens, HLF1, 48 h
# Procedure, shortened: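 HPASMCs were grown in high-glucose D-MEM with 20% FBS, and HLF1 in D-MEM/F-12 (1:1) with 10% FBS. Cells were seeded for exponential growth, then exposed to a range of compound concentrations for 48 h at 37 °C under hypoxia (1% O2, 5% CO2, 94% N2). CCK-8 was added for 4 h and absorbance read at 490 nm. IC50 came from dose-response curves averaged over three independent experiments.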
# [12] = Antiproliferative activity against HLF1 cells assessed as reduction in TGFbeta-induced cell proliferation measured after 48 hrs by CCK8 assay; type: functional, cell-based; conditions: Homo sapiens, HLF1, 48 h; procedure, shortened: as §4
# Rattus norvegicus [13] = experiment: Inhibition of vascular remodeling activity in Sprague-Dawley rat model of hypoxia-induced pulmonary artery hypertension assessed as reduction in Smad2 phosphorylation in lungs at 10 mg/kg, po administered daily for 2 weeks by Western blot analysis; type: functional, organism-based; procedure, shortened: as §2
# Rattus norvegicus [14] = experiment: Inhibition of vascular remodeling activity in Sprague-Dawley rat model of hypoxia-induced pulmonary artery hypertension assessed as reduction in pulmonary artery medial thickness at 10 mg/kg, po administered daily for 2 weeks by H and E staining based digital microscopic analysis; type: functional, organism-based
# Procedure, shortened: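 Hypoxia model in male SD rats (10% O2, 4 weeks) with oral dosing at 10 mg/kg daily for 14 days in 0.5% CMC-Na. Paraffin-embedded lung tissue was cut into 5 µm sections and stained with H&E. Pulmonary artery medial thickness was quantified, n = 5/group.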
# Rattus norvegicus [15] = experiment: Inhibition of vascular remodeling activity in Sprague-Dawley rat model of hypoxia-induced pulmonary artery hypertension assessed as decrease in ratio of RV/tibial length at 10 mg/kg, po administered daily for 2 weeks; type: functional, organism-based
# [16] = test system: Pulmonary Artery Smooth Muscle Cells; experiment: Stimulation of sGC in HPASMC assessed as increase in intracellular cGMP level measured after 1 hr in presence of […] IBMX by cGMP-d2/europium cryptate reagent based HTRF assay; type: tissue-based; conditions: Homo sapiens, filed as activator
# Procedure, shortened: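 HPASMCs at 100 000 cells/mL in PBS with 1 mM IBMX and 0.2% BSA, with or without 10 µM ODQ. Exposed to a 6-point, 10-fold dilution series (top 200 µM, 2× stock) in triplicate for 1 h at room temperature. cGMP-d2 in lysis buffer and europium cryptate added, then 1 h at room temperature before HTRF reading. Three independent experiments averaged.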
structure (smiles),measurement,setting,value
Cc1ccccc1COc1nc2c(cc1-c1nc(N)cc(N)n1)c(C)nn2-c1ccccc1,inhibition,[1],Dose-dependent effect
same,inhibition,Rattus norvegicus [2],Active
same,Activity,[3],Active
same,inhibition,[4],Dose-dependent effect
same,inhibition,Rattus norvegicus [5],Active
same,Emax at 1 µM,Aorta,63.2%
same,inhibition,Rattus norvegicus [6],Active
same,Ratio,Rattus norvegicus [7],0.38
same,Activity,[8],Non-Toxic
same,IC50,[9],17 µM
same,Activity,[10],Active
same,IC50,[11],34.9 µM
same,IC50,[12],38.5 µM
same,inhibition,Rattus norvegicus [13],Active
same,inhibition,Rattus norvegicus [14],Active
same,inhibition,Rattus norvegicus [15],Active
same,Activity,[16],Dose-dependent effect
